Test results as given in ChEMBL document CHEMBL1833926, “Bicyclic heteroaryl inhibitors of stearoyl-CoA desaturase: from systemic to liver-targeting inhibitors” (Bioorg Med Chem Lett, 2011).
Calls of active or inactive are those of the source. The rule behind the calls is not given here.

What was measured:
Acyl-CoA desaturase 1 [1] = molecular target: T1, Acyl-CoA desaturase 1 (Rattus norvegicus, UniProt P07308); assay: Inhibition of rat SCD1 in rat liver microsome
T1 sequence (P07308 whole entry): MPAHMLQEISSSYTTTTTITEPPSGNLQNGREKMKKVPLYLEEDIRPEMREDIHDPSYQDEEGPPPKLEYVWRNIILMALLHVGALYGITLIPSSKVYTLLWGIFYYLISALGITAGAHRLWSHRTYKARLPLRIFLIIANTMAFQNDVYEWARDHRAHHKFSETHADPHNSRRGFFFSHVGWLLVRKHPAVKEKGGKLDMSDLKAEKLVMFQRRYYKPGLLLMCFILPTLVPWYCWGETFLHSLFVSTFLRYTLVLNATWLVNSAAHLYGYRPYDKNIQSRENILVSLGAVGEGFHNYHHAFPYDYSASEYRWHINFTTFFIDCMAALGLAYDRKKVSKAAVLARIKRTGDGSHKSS

Stearoyl-CoA desaturase = molecular target: T2, Stearoyl-CoA desaturase (Homo sapiens, UniProt O00767); assay: Inhibition of SCD1 in human HepG2 cells; format: cell-based
T2 sequence (O00767 whole entry): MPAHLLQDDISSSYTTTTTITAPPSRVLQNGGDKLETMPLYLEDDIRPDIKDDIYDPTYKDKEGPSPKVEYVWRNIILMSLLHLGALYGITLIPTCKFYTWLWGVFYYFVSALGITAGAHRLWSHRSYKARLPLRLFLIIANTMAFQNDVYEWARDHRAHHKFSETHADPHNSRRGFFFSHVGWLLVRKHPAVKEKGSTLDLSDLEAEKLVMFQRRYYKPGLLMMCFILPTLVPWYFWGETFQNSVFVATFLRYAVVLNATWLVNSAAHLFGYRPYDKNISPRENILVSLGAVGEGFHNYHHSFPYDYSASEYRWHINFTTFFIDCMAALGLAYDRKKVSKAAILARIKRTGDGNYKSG

[2] = molecular target: Acyl-CoA (8-3)-desaturase (Homo sapiens) (UniProt O60427); assay: Inhibition of delta-5 desaturase
[3] = molecular target: T3, Acyl-CoA 6-desaturase (Homo sapiens) (UniProt O95864); assay: Inhibition of delta-6 desaturase
T3 sequence (whole entry): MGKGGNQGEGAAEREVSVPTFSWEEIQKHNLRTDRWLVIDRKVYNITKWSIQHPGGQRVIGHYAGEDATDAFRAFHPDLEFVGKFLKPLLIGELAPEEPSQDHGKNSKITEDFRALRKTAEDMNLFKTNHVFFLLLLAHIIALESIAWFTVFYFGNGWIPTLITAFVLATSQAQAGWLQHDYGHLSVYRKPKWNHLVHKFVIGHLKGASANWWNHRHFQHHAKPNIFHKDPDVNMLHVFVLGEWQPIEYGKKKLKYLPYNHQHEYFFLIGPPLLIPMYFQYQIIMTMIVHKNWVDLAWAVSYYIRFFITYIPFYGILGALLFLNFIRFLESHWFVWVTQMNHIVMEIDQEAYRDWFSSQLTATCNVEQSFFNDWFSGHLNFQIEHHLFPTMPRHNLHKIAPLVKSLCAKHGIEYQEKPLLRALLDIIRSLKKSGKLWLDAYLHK

[4] = AUC (0 to 24 hrs) in C57BL/6 mouse at 10 mg/kg, po; format: ADME, organism-based, C57BL6; parameters: time < 24 hr, dose 10 mg/kg, route oral; details: whole blood
Procedure, shortened: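 Oral gavage, 10 mg/kg in 0.5% methocel, to C57BL6 mice; whole blood exposure measured over 0–24 h as AUC.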

[5] = Drug uptake in C57BL/6 mouse liver at 10 mg/kg, po after 6 hrs; format: ADME, organism-based, C57BL6; parameters: dose 10 mg/kg, route oral; details: read-out: Drug uptake
Procedure, shortened: (§1)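 Single oral dose of 10 mg/kg in 0.5% methocel given to C57BL6 mice on normal chow. Drug levels measured 6 h post-dose in liver, white adipose, skin and Harderian glands. Liver/tissue fold selectivity taken from these levels.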

[6] = Ratio of drug uptake in liver to skin in C57BL/6 mouse liver at 10 mg/kg, po after 6 hrs; format: ADME, organism-based, C57BL6; parameters: dose 10 mg/kg, route oral; details: in vivo; procedure, shortened: as §1
[7] = Ratio of drug uptake in liver to harderian glands in C57BL/6 mouse at 10 mg/kg, po after 6 hrs; format: ADME, organism-based, C57BL6; parameters: dose 10 mg/kg, route oral; details: in vivo; procedure, shortened: as §1
[8] = Drug uptake in C57BL/6 mouse adipose tissue at 10 mg/kg, po after 6 hrs; format: ADME, organism-based, C57BL6; parameters: dose 10 mg/kg, route oral; details: in vivo; procedure, shortened: as §1
[9] = Ratio of drug uptake in liver to adipose tissue in C57BL/6 mouse at 10 mg/kg, po after 6 hrs; format: ADME, organism-based, C57BL6; parameters: dose 10 mg/kg, route oral; details: in vivo; procedure, shortened: as §1
Acyl-CoA desaturase 1 [10] = molecular target: T1, Acyl-CoA desaturase 1; assay: Inhibition of SCD1 in rat Hep cells; format: cell-based
Procedure, shortened: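 Whole-cell SCD1 inhibition measured in rat hepatocytes, which express OATP transporters, in the presence of 10% fetal bovine serum; IC50 determined.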

HepG2 [11] = assay: Ratio of IC50 for SCD1 in human HepG2 cells to IC50 for SCD1 in rat Hep cells; format: cell-based
Procedure, shortened: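 Fold shift computed as hHepG2 whole-cell IC50 over rat hepatocyte IC50.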

HepG2 [12] = assay: Ratio of IC50 for SCD1 in human HepG2 cells to IC50 for rat SCD1; format: cell-based
Procedure, shortened: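 Fold shift computed as hHepG2 whole-cell IC50 over the SCD1-induced rat liver microsomal enzyme IC50.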

[13] = Apparent permeability across pig LLC-PK1 cells; format: ADME, cell-based, Sus scrofa
Mus musculus [14] = assay: Inhibition of SCD1 activity in high carbohydrate diet fed C57BL/6 mouse assessed as reduction in conversion of [1-14C]stearic acid to [1-14C]oleic acid at 60 mg/kg, po after 3 hrs; format: functional, organism-based; parameters: dose 60 mg/kg; details: C57BL6
Procedure, shortened: (§2)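 Mouse liver PD assay in C57BL6 mice on a high carbohydrate diet, n = 5/group. Compound given orally in 0.5% methocel. At 1 h, [1-14C]-stearic acid in 60% aqueous PEG 200 given iv. Livers harvested 2 h after tracer. Lipids hydrolyzed; SCD1 activity index = 14C-oleic/14C-stearic acid ratio.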

[15] = Drug uptake in C57BL/6 mouse liver at 60 mg/kg, po after 3 hrs; format: ADME, organism-based, C57BL6; parameters: dose 60 mg/kg, route oral; details: read-out: Drug uptake
Procedure, shortened: (§3)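 Drug levels in liver and plasma measured in the mouse liver PD study. C57BL6 mice on a high carbohydrate diet received an oral dose in 0.5% methocel. Samples were taken 3 h post-dose, with livers harvested 2 h after iv [1-14C]-stearic acid tracer.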

[16] = Plasma concentration in C57BL/6 mouse at 60 mg/kg, po after 3 hrs; format: ADME, organism-based, C57BL6; parameters: dose 60 mg/kg, route oral; procedure, shortened: as §3
Mus musculus [17] = assay: Inhibition of SCD1 activity in high carbohydrate diet fed C57BL/6 mouse assessed as reduction in conversion of [1-14C]stearic acid to [1-14C]oleic acid at 30 mg/kg, po after 3 hrs; format: functional; details: C57BL6, 3 h; procedure, shortened: as §2
[18] = Drug uptake in C57BL/6 mouse liver at 30 mg/kg, po after 3 hrs; format: ADME, organism-based, C57BL6; parameters: dose 30 mg/kg, route oral; details: read-out: Drug uptake; procedure, shortened: as §3
[19] = Plasma concentration in C57BL/6 mouse at 30 mg/kg, po after 3 hrs; format: ADME, organism-based, C57BL6; parameters: dose 30 mg/kg, route oral; procedure, shortened: as §3

Chain of Acyl-CoA (8-3)-desaturase (Homo sapiens) (O60427 whole entry, looked up): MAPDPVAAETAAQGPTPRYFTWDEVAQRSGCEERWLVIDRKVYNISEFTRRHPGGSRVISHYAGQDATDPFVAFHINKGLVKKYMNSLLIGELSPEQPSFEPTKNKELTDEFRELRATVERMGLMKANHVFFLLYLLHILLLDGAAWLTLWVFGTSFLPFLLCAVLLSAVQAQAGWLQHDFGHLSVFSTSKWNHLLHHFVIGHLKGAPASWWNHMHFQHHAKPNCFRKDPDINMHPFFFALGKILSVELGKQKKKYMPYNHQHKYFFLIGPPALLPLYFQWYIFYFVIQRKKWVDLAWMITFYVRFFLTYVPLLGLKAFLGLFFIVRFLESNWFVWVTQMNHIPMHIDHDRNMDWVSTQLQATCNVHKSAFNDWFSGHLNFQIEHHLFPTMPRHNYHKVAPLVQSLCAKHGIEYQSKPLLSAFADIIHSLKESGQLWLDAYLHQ

| IC50 (Acyl-CoA desaturase 1 [1]) [nM] | IC50 (Stearoyl-CoA desaturase) [nM] | inhibition [2] | inhibition [3] | SMILES | other results |
| --- | --- | --- | --- | --- | --- |
| – | – | inactive | inactive | FC(F)(F)c1ccccc1OC1CCN(c2ncnc3[nH]cnc23)CC1 | – |
| 54 | 182 | inactive | inactive | Cc1ncc2sc(N3CCC(Oc4ccccc4C(F)(F)F)CC3)nc2n1 | – |
| 7 | 29 | inactive | inactive | O=c1[nH]cnc2nc(N3CCC(Oc4ccccc4C(F)(F)F)CC3)sc12 | – |
| 56 | – | inactive | inactive | Nc1ncnc2nc(N3CCC(Oc4ccccc4C(F)(F)F)CC3)sc12 | – |
| 10 | 257 | – | – | FC(F)(F)c1ccccc1OC1CCN(c2ncc3[nH]cnc3n2)CC1 | – |
| 38 | 319 | – | – | O=c1[nH]c2cnc(N3CCC(Oc4ccccc4C(F)(F)F)CC3)nc2[nH]1 | concentration at 6 h [5]: 24.7 µM; Ratio [9]: 3.6; Ratio [6]: 4.4; Ratio [7]: 0.8 |
| 97 | 378 | inactive | inactive | O=c1[nH]c(N2CCC(Oc3ccccc3C(F)(F)F)CC2)nc2[nH]cnc12 | – |
| – | – | inactive | inactive | Nc1ncnc2[nH]c(N3CCC(Oc4ccccc4C(F)(F)F)CC3)nc12 | – |
| – | – | inactive | inactive | FC(F)(F)c1ccccc1OC1CCN(c2ncc3nc[nH]c3n2)CC1 | – |
| 10 | 48 | – | – | FC(F)(F)c1ccccc1OC1CCN(c2ncnc3nc[nH]c23)CC1 | – |
| – | – | inactive | inactive | Oc1nc2cnc(N3CCC(Oc4ccccc4C(F)(F)F)CC3)nc2[nH]1 | – |
| – | – | inactive | inactive | Fc1ccc(Br)c(OC2CCN(c3ncc4nc[nH]c4n3)CC2)c1 | – |
| 85 | 268 | inactive | inactive | O=c1[nH]ccc2nc(N3CCC(Oc4ccccc4C(F)(F)F)CC3)sc12 | – |

The next lines start with the compound.

| SMILES | IC50 (Acyl-CoA desaturase 1 [1]) [nM] | IC50 (Stearoyl-CoA desaturase) [nM] | inhibition [2] | inhibition [3] | other results |
| --- | --- | --- | --- | --- | --- |
| Cc1nc2nc(N3CCC(Oc4ccccc4C(F)(F)F)CC3)sc2c(=O)[nH]1 | 8 | 59 | inactive | inactive | AUC(0-t) at 24 h [4]: 30 µM·h; concentration at 6 h [5]: 21.8 µM; Ratio [6]: 7; Ratio [7]: 1.1; Drug uptake [8]: Not Active |
| Fc1ccc(Br)c(OC2CCN(c3nc4ccccc4s3)CC2)c1 | 477 | 10600 | inactive | inactive | – |
| FC(F)(F)c1ccccc1OC1CCN(c2nc3ncccc3s2)CC1 | 83 | 755 | inactive | inactive | – |
| Fc1ccc(Br)c(OC2CCN(c3ncc4[nH]cnc4n3)CC2)c1 | 3 | 47 | – | – | – |
| NC(=O)c1cnc(N2CCN(C(=O)c3ccccc3C(F)(F)F)CC2)s1 | – | – | – | – | AUC(0-t) at 24 h [4]: 11 µM·h |
| O=c1[nH]c(CO)nc2nc(N3CCC(Oc4ccccc4C(F)(F)F)CC3)sc12 | 2 | 16 | inactive | inactive | – |
| O=C(O)COc1nc2cnc(N3CCC(Oc4cc(F)ccc4Br)CC3)nc2s1 | 7 | 53 | – | – | Ratio [9]: 173; Ratio [6]: 403; Ratio [7]: 3; IC50 (Acyl-CoA desaturase 1 [10]): 348 nM; Ratio IC50 (HepG2 [11]): < 1; Ratio IC50 (HepG2 [12]): 7 |
| O=C(O)CCc1nc2nc(N3CCC(Oc4cc(F)ccc4Br)CC3)sc2c(=O)[nH]1 | 266 | 24300 | – | – | Ratio [9]: 31; Ratio [6]: 22; IC50 (Acyl-CoA desaturase 1 [10]): 168 nM; Ratio IC50 (HepG2 [11]): 145; Ratio IC50 (HepG2 [12]): 91; Papp [13]: 2 ×10⁻⁶ cm/s; inhibition (Mus musculus [14]): inactive; concentration at 3 h [15]: 3.3 µM; concentration at 3 h [16]: 200 nM |
| Nc1nc2cnc(N3CCC(Oc4cc(F)ccc4Br)CC3)nc2s1 | 1 | 17 | inactive | inactive | – |
| Fc1ccc(Br)c(OC2CCN(c3ncnc4[nH]cnc34)CC2)c1 | – | – | inactive | inactive | – |
| O=C(O)CNc1nc2cnc(N3CCC(Oc4cc(F)ccc4Br)CC3)nc2s1 | 4 | 168 | – | – | Ratio [9]: 41; Ratio [6]: 145; Ratio [7]: 21; IC50 (Acyl-CoA desaturase 1 [10]): 158 nM; Ratio IC50 (HepG2 [11]): 1; Ratio IC50 (HepG2 [12]): 42; inhibition in vivo at 30 mg/kg (Mus musculus [17]): 72%; concentration at 3 h [18]: 4.1 µM; concentration at 3 h [19]: 200 nM |
| Fc1ccc(Br)c(OC2CCN(c3ncnc4nc[nH]c34)CC2)c1 | 1 | < 39 | – | – | – |
